The results in this text go back to ChEMBL document CHEMBL1833883, “Synthesis and antiangiogenic activity of new silybin galloyl esters” (J Med Chem, 2011).

Converted amounts (≈) assume the structure as drawn. The source made the active and inactive calls. No cut-off for these calls is given here.

Data set [1] deals with HUVEC. Nature of the data set: Antiangiogenic activity in HUVEC assessed as inhibition of tube formation at 10 uM after 6 hrs by Matrigel assay. The conditions noted are these: Homo sapiens. The format is functional, cell-based. In outline:
(§1)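 Roughly 1 × 10⁴ HUVECs plated in EGM on polymerized Matrigel (9 mg/mL), with or without compound; 2-methoxyestradiol 10 μM as positive control. Three images per well taken at 40× magnification. Tube formation scored in a field of about 100 cells as (sprouting×1 + connected×2 + polygons×3)/total cells, and expressed as % of untreated control; p < 0.05 versus control.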

The subject of data set [2] is HUVEC. Nature of the data set: Antiproliferative activity against HUVEC assessed as inhibition of cell growth after 3 days by MTT assay. The format is functional, cell-based. The settings on record: Homo sapiens, 72 h. The gist of the method: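 4 × 10³ HUVECs incubated with serial dilutions of compound for 3 days. MTT (5 mg/mL, 10 μL) added and incubated 3 h at 37 °C; formazan dissolved in 1% NH₃ in DMSO and read at 540 nm. IC50 reported as mean ± SD of three independent experiments, each run in triplicate.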
(In general: Formazan colour is commonly taken as a measure of viable cells.)

Data set [3] relates to HUVEC. Nature of the data set: Antiangiogenic activity in HUVEC assessed as inhibition of tube formation after 24 hrs by Matrigel assay. It is filed as functional. The settings on record: Homo sapiens. The gist of the method:
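Matrigel (9 mg/mL) polymerized at 37 °C for at least 30 min. About 1 × 10⁴ HUVECs seeded in EGM with or without compound; 2-methoxyestradiol 10 μM as positive control. After 24 h, the minimal inhibitory concentration was taken as the lowest concentration at which no tubular structures formed.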

The test system of data set [4] is HUVEC. Briefly: Cytotoxicity against HUVEC by LDH release assay. The format is cell-based. The settings on record: human. In outline:
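Confluent HUVECs on gelatin-coated wells exposed overnight (16–20 h) to serial dilutions of compound in fresh EGM. Culture medium then sampled to measure LDH leakage.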
On the technique in general: LDH in the medium is a marker of cell lysis.

Data set [5] relates to HUVEC. Briefly: Cytotoxicity against HUVEC assessed as cell viability after 16 hrs by MTT assay. It is filed as cell-based. The conditions noted are these: Homo sapiens. The gist of the method:
(§2)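 Confluent HUVECs on gelatin-coated wells treated with serial dilutions of compound in fresh EGM for 16 h (overnight, 16–20 h). MTT added in medium at 1 mg/mL, 3 h at 37 °C; formazan dissolved in 1% NH₃/DMSO and absorbance read at 540 nm. IC50 reported as mean ± SD of three independent experiments, each run in triplicate.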

In data set [6] the test system is HUVEC. Briefly: Antiangiogenic activity in HUVEC assessed as inhibition of cell migration after 16 to 20 hrs by wound healing migration assay. The settings on record: Homo sapiens. The format is functional. The gist of the method: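 HUVECs (passages 2–6, isolated from umbilical cord by collagenase digestion, grown in EGM) as confluent monolayers; one 1-mm cell-free line scratched per well, cells washed twice with PBS, then given fresh EGM with or without compound. Wound photographed at time zero and after overnight (16–20 h) incubation at 37 °C. Minimal inhibitory concentration taken from reoccupation of the wound space.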

Data set [7] relates to HUVEC. Briefly: Antiangiogenic activity in HUVEC assessed as inhibition of tube formation at 75 uM after 6 hrs by Matrigel assay. The format is functional, cell-based. The conditions noted are these: Homo sapiens.
The test system of data set [8] is HUVEC. Briefly: Antiangiogenic activity in HUVEC assessed as inhibition of tube formation up to 75 uM after 6 hrs by Matrigel assay. The format is functional, cell-based. The conditions noted are these: Homo sapiens. The gist of the method: as §1
In data set [9] the test system is HUVEC. Briefly: Antiangiogenic activity in HUVEC assessed as inhibition of tube formation at 10 uM after 6 hrs by Matrigel assay relative to control. It is filed as functional. The conditions noted are these: Homo sapiens. The gist of the method: as §1
Data set [10] concerns HUVEC. Nature of the data set: Antiangiogenic activity in HUVEC assessed as inhibition of tube formation at 50 uM after 6 hrs by Matrigel assay. The settings on record: Homo sapiens. It is filed as functional, cell-based.
The nature of data set [11]: Cytotoxicity against HUVEC assessed as cell viability at 100 uM after 16 hrs by MTT assay. The format is cell-based. The settings on record: human, HUVEC cells; read-out: Activity. The gist of the method:
as §2

Data set [12] is described as follows: Cytotoxicity against HUVEC assessed as cell viability at concentration higher than IC50 after 16 hrs by MTT assay. It is filed as cell-based. The settings on record: human, HUVEC cells; read-out: Activity. The gist of the method: as §2
Data set [13] concerns HUVEC. Briefly: Antiangiogenic activity in HUVEC assessed as inhibition of tube formation after 6 hrs by Matrigel assay relative to control. The format is functional, cell-based. The conditions noted are these: Homo sapiens. The gist of the method: as §1
Data set [14] relates to HUVEC. Briefly: Antiangiogenic activity in HUVEC assessed as inhibition of tube formation at 20 uM after 6 hrs by Matrigel assay relative to control. The format is functional. The settings on record: Homo sapiens. The gist of the method:
as §1

In data set [15] the test system is HUVEC. Nature of the data set: Antiangiogenic activity in HUVEC assessed as inhibition of tube formation at 30 uM after 6 hrs by Matrigel assay relative to control. It is filed as functional. The conditions noted are these: Homo sapiens. In outline:
as §1

Take `COc1cc2c(cc1O)CC[C@@H]1[C@@H]2CC[C@]2(C)[C@@H](O)CC[C@@H]12`: the inhibition entry with HUVEC [1] is “Active”.

`COc1cc(C2Oc3cc([C@H]4Oc5cc(O)cc(O)c5C(=O)[C@@H]4O)ccc3OC2CO)ccc1O` (mixture of isomers) [SILIBININ]: the concentration for half-maximal inhibition (IC50) with HUVEC [2] was 9.99 µM; in the data set on HUVEC [5] it was 72.6 µM. Besides, the MIC amounted to 75 µM with HUVEC [3] and 50 µM in the data set with HUVEC [6]. Besides, the Activity entry in the data set on HUVEC [4] was “Non-toxic”. In addition, the inhibition entry in the data set with HUVEC [7] was “Active”.

As to `COc1cc(C2Oc3cc([C@H]4Oc5cc(O)cc(O)c5C(=O)[C@@H]4O)ccc3OC2COC(=O)c2cc(O)c(O)c(O)c2)ccc1O` (some centres undefined), the IC50 was 11.6 µM in the data set on HUVEC [2] and 55 µM in the data set with HUVEC [5]. Also, the MIC in the data set with HUVEC [3] stood at 75 µM (≈ 47.6 µg/mL); in the data set on HUVEC [6] it was 20 µM (≈ 12.7 µg/mL). The Activity result with HUVEC [4] is “Non-toxic”.

On to `COc1cc(C2Oc3cc([C@H]4Oc5cc(O)cc(O)c5C(=O)[C@@H]4OC(=O)c4cc(O)c(O)c(O)c4)ccc3OC2CO)ccc1O` (some centres undefined), for which the values for the IC50 in the data set on HUVEC [2] and with HUVEC [5] were 12.3 µM and 65 µM, respectively. In addition, the MIC in the data set on HUVEC [3] was determined as 75 µM (≈ 47.6 µg/mL); with HUVEC [6], 50 µM (≈ 31.7 µg/mL). In addition, the Activity entry in the data set with HUVEC [4] is given as “Non-toxic”. In the data set on HUVEC [8], the inhibition result was “inactive”.

With `COc1cc([C@H]2Oc3cc([C@H]4Oc5cc(O)cc(O)c5C(=O)[C@@H]4O)ccc3O[C@@H]2CO)ccc1O` [SILYBIN A], the half-inhibitory concentration (IC50) is 8.83 µM with HUVEC [2] and 62.3 µM in the data set on HUVEC [5]. Besides, the Activity result in the data set with HUVEC [4] is “Non-toxic”.

Turning to `COc1cc([C@@H]2Oc3cc([C@H]4Oc5cc(OC(=O)c6cc(O)c(O)c(O)c6)cc(O)c5C(=O)[C@@H]4O)ccc3O[C@H]2CO)ccc1O`, the IC50 in the data set with HUVEC [2] is 4.29 µM; in the data set with HUVEC [5], 7.85 µM. The Activity entry with HUVEC [4] is recorded as “Non-toxic”. Moreover, in the data set with HUVEC [9], the inhibition at 10 µM amounted to 79.9%. For the same compound, the inhibition entry in the data set on HUVEC [10] was “Active”. Also, the viability at 16 h, 100 µM in data set [11] came to 40%. In the data set on HUVEC [6], the MIC amounted to 10 µM (≈ 6.35 µg/mL). The viability at 16 h in data set [12] was found to be 50%. Further, the inhibition entry in the data set on HUVEC [13] was “Dose-dependent effect”.

Consider `COc1cc([C@H]2Oc3cc([C@H]4Oc5cc(OC(=O)c6cc(O)c(O)c(O)c6)cc(O)c5C(=O)[C@@H]4O)ccc3O[C@@H]2CO)ccc1O`, for which the values for the IC50 in the data set with HUVEC [2] and in the data set on HUVEC [5] were 6.06 µM and 17.1 µM, respectively. Besides, the Activity entry in the data set on HUVEC [4] was “Non-toxic”. Also, the inhibition at 10 µM with HUVEC [9] was 79.9%. In addition, in the data set on HUVEC [10], the inhibition entry is “Active”. The viability at 16 h, 100 µM in data set [11] was 40%. Further, the MIC in the data set on HUVEC [6] was found to be 10 µM (≈ 6.35 µg/mL). Moreover, the viability at 16 h in data set [12] stood at 50%. The inhibition entry in the data set on HUVEC [13] is “Dose-dependent effect”.

In the case of `COc1cc([C@@H]2Oc3cc([C@H]4Oc5cc(O)cc(O)c5C(=O)[C@@H]4O)ccc3O[C@H]2CO)ccc1O` [SILYBIN B], the figures for the IC50 in the data set with HUVEC [2] and with HUVEC [5] were 6.49 µM and 60.5 µM, respectively. In the data set with HUVEC [4], the Activity result was “Non-toxic”.

For `COc1cc(C2Oc3cc([C@H]4Oc5cc(OC(=O)c6cc(O)c(O)c(O)c6)cc(O)c5C(=O)[C@@H]4O)ccc3OC2CO)ccc1O` (some centres undefined), the IC50 was found to be 4.75 µM in the data set with HUVEC [2] and 9.21 µM in the data set on HUVEC [5]. Also, the MIC is 25 µM (≈ 15.9 µg/mL) in the data set with HUVEC [3] and 10 µM (≈ 6.35 µg/mL) in the data set on HUVEC [6]. In addition, in the data set on HUVEC [4], the Activity entry was “Non-toxic”. Further, the inhibition at 10 µM in the data set on HUVEC [9] was 79.9%. Also, the inhibition entry with HUVEC [10] was “Active”. The viability at 16 h, 100 µM in data set [11] was 40%. For the same compound, the viability at 16 h in data set [12] stood at 50%. Moreover, the inhibition result in the data set with HUVEC [13] is “Dose-dependent effect”.

Take `COc1cc(C2Oc3cc([C@H]4Oc5cc(O)cc(O)c5C(=O)[C@@H]4O)ccc3OC2CO)ccc1OC(=O)c1cc(O)c(O)c(O)c1` (some centres undefined): the concentration for half-maximal inhibition (IC50) came to 10.3 µM with HUVEC [2] and 35.4 µM with HUVEC [5]. For the same compound, the results for the MIC in the data set with HUVEC [3] and in the data set on HUVEC [6] were 60 µM (≈ 38.1 µg/mL) and 20 µM (≈ 12.7 µg/mL), respectively. Besides, in the data set on HUVEC [14], the inhibition at 20 µM was found to be 94.5%. In addition, in the data set on HUVEC [4], the Activity entry is recorded as “Non-toxic”. Besides, the inhibition at 30 µM in the data set with HUVEC [15] came out at 49.5%.

A word on the inhibition: it is the percentage by which the read-out fell short of the control. The IC50 is the concentration that inhibits the measured activity by half. As a reminder, the MIC is the least concentration at which growth counts as inhibited.
